How the values were obtained:
[1] = Inhibition of envelope glycoprotein in HIV pseudotyped Zaire Ebolavirus infected in human A549 cells assessed as reduction in virus entry measured after 48 hrs by luciferase reporter gene assay; assay type: cell-based; details: A549, 48 h
Summary of the method: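 A549 cells (5000/well, seeded 24 h prior) incubated 48 h with 3-fold serial compound dilutions premixed with HIV-backbone luciferase pseudovirions bearing EBOV GP. Entry quantified by luciferase signal, normalized to virus-alone cells. IC50 from logistic regression of dose-response curves.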

[2] = Cytotoxicity against human A549 cells assessed as reduction in cell viability by Celltiter-Glo assay; assay type: cell-based
Summary of the method: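 Low-passage A549 cells seeded at 5000/well 24 h ahead, then exposed for 48 h to 3-fold serial compound dilutions in fresh media without virus. Viability read by CellTiter-Glo luminescence and normalized to medium-only cells. CC50 from logistic regression fit of dose-response curves.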

[3] = tested on: envelope glycoprotein of Zaire Ebolavirus; experiment: Selectivity index, ratio of CC50 for human A549 cells to IC50 for inhibition of envelope glycoprotein in HIV pseudotyped Zaire Ebolavirus infected in human A549 cells assessed as reduction in virus entry; assay type: toxicity, cell-based; details: read-out: Ratio CC50/IC50
Summary of the method: (§1)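 IC50 wells also got HIV luciferase pseudovirions bearing MARV GP or EBOV GP, read by luciferase. CC50 wells got fresh media, read by CellTiter-Glo. Both values come from logistic dose-response fits, and the index is CC50 divided by IC50.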

[4] = tested on: envelope glycoprotein of Marburgvirus; experiment: Selectivity index, ratio of CC50 for human A549 cells to IC50 for inhibition of envelope glycoprotein in HIV pseudotyped Marburgvirus infected in human A549 cells assessed as reduction in virus entry; assay type: toxicity, cell-based; details: read-out: Ratio CC50/IC50; summary of the method: as §1

Row | Compound | IC50 [1] [µM] | CC50 [2] [µM] | selectivity ratio [3] | selectivity ratio [4]
1 | Cc1cc(=O)oc2cc(OCC(O)CN3CCC(C(N)=O)CC3)ccc12 (configuration not stated) | 9.3 | > 100 | > 10.8 | 12
2 | Cc1c(Cc2ccccc2)c(=O)oc2cc(OCC(O)CN3CCC(C(N)=O)CC3)ccc12 (configuration not stated) | 3.4 | > 100 | > 29.4 | 3.4
3 | Cc1c(Cc2ccccc2)c(=O)oc2cc(OCC(O)CNCc3cccs3)ccc12 (configuration not stated) | 3.5 | 87.3 | 24.9 | 24.9
4 | Cc1c(Cc2ccccc2)c(=O)oc2cc(OCC(O)CNCC3CC3)ccc12 (configuration not stated) | 3 | > 100 | > 33.3 | 31.6
5 | Cc1c(Cc2ccccc2)c(=O)oc2cc(OCC(O)CNc3ccc(Br)cc3)ccc12 (configuration not stated) | > 100 | > 100 | – | 1
6 | Cc1c(Cc2ccccc2)c(=O)oc2cc(OCC(O)CNc3nc4ccccc4[nH]3)ccc12 (configuration not stated) | > 100 | > 100 | – | 1
7 | Cc1c(Cc2ccccc2)c(=O)oc2cc(OCC(O)CNCCc3cccnc3)ccc12 (configuration not stated) | 1.3 | 27.4 | 20.5 | 16.4
8 | Cc1c(Cc2ccccc2)c(=O)oc2cc(OCC(O)CNC3CCOCC3)ccc12 (configuration not stated) | 2.2 | 38.2 | 17.4 | 17.1
9 | Cc1c(Cc2ccccc2)c(=O)oc2cc(OCC(O)CNCc3ccccc3)ccc12 (configuration not stated) | 1.3 | > 100 | > 75 | 45.5
10 | Cc1c(Cc2ccc(F)cc2)c(=O)oc2cc(OCC(O)CN3CCC(C(N)=O)CC3)ccc12 (configuration not stated) | 1.1 | 89.3 | 78.8 | 83.7
11 | Cc1c(Cc2ccccc2)c(=O)oc2cc(OCC(O)CNCCCO)ccc12 (configuration not stated) | 8.9 | 53.4 | 6 | 6.3
12 | COc1ccccc1-c1ccc(Cc2c(C)c3ccc(OCC(O)CN4CCC(C(N)=O)CC4)cc3oc2=O)cc1 (configuration not stated) | 1.5 | 91.6 | – | 30
13 | Cc1c(Cc2ccccc2)c(=O)oc2cc(OCC(O)CNCCc3ccncc3)ccc12 (configuration not stated) | 0.9 | > 100 | > 111 | 36.6
14 | Cc1c(Cc2ccccc2)c(=O)oc2cc(OCC(O)CNc3ccccc3)ccc12 (configuration not stated) | > 100 | > 100 | – | 1
15 | Cc1c(Cc2ccccc2)c(=O)oc2cc(OCC(O)CNc3cc([N+](=O)[O-])ccc3O)ccc12 (configuration not stated) | 81.3 | > 100 | 12 | 1
16 | Cc1c(Cc2ccccc2)c(=O)oc2cc(OCC(O)CNCCc3ccccn3)ccc12 (configuration not stated) | 3.6 | 54.9 | 15.6 | 9.3
17 | C#CCNCC(O)COc1ccc2c(C)c(Cc3ccccc3)c(=O)oc2c1 (configuration not stated) | 5.9 | 95.5 | 16.1 | 17.2
18 | Cc1c(Cc2ccccc2)c(=O)oc2cc(OCC(O)CNCCCCCCO)ccc12 (configuration not stated) | 1 | 40.3 | – | 16.6
19 | Cc1ccc2nc(NCC(O)COc3ccc4c(C)c(Cc5ccccc5)c(=O)oc4c3)sc2c1 (configuration not stated) | 10.2 | > 100 | > 9.8 | 11.3
20 | Cc1c(Cc2ccc(C(C)(C)C)cc2)c(=O)oc2cc(OCC(O)CN3CCC(C(N)=O)CC3)ccc12 (configuration not stated) | 11.7 | 14.7 | 1.3 | 2.5
21 | Cc1c(Cc2ccccc2)c(=O)oc2cc(OCC(O)CNc3nccs3)ccc12 (configuration not stated) | 2.1 | 93 | 44.3 | 33.2
22 | Cc1c(Cc2ccccc2)c(=O)oc2cc(OCC(O)CNn3ccnn3)ccc12 (configuration not stated) | > 100 | > 100 | – | 1
